Source: article PMC3544975 (Biochemical and biophysical research communications, 2012)
Like-named read-outs stand apart in the source and are kept apart here.

What was measured:
human PMK [1] = molecular target: T1, human PMK (Homo sapiens, UniProt Q15126); experiment: Fluorescence titration; type: binding
T1 sequence (Q15126 1-192): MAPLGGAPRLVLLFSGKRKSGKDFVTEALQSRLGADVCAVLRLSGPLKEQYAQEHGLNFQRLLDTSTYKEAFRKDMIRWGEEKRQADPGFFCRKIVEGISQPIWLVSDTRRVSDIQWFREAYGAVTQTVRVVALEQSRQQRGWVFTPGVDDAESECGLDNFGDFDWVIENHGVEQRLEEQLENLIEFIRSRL
Method in brief: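 N-terminally His6-tagged human PMK was expressed in E. coli BL21(DE3) Rosetta and purified on Ni-Sepharose. Titration used 5 µM PMK in 20 mM potassium phosphate, 5 mM DTT, 100 mM KCl, 10% glycerol, pH 6.5, at 25 °C. Excitation was 295 nm, with emission recorded over 300–400 nm. The bound-minus-free intensity difference was fitted against ligand concentration to a one-site specific binding equation.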

human PMK [2] = molecular target: T1, human PMK; conditions: read-out: affinity of natural substrates; cited from earlier work

Kd (human PMK [1])	Structure (SMILES)	Kd (human PMK [2])
61 ± 19.5 µM	O=c1cc(-c2ccc(O)c(O)c2)oc2cc(O)cc(O)c12 [luteolin]	
	Nc1ncnc2c1ncn2[C@@H]1O[C@H](COP(=O)(O)OP(=O)(O)O)[C@@H](O)[C@H]1O [ADP, adenosine diphosphate]	19.9 ± 9 µM
	Nc1ncnc2c1ncn2[C@@H]1O[C@H](COP(=O)(O)OP(=O)(O)OP(=O)(O)O)[C@@H](O)[C@H]1O [ATP, adenosine-5'-triphosphate]	29 ± 6 µM
